# Results published in ChEMBL document CHEMBL2176871, “Development of ligands at γ-aminobutyrric acid type A (GABAA) receptor subtype as new agents for pain relief” (Bioorg Med Chem, 2011).
# Assays:
# [1] = Displacement of [3H]Ro151788 from GABA(A)/BzR in bovine cerebral cortex membrane; type: cell membranes, Bos taurus
# Summary of the method: (§1)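 Bovine cerebral cortex membranes in 50 mM Tris-citrate pH 7.4; [3H]flumazenil displacement. Compounds first tested at a fixed 10 µM; Ki determined only when inhibition exceeded 80%, using at least six concentrations. Five experiments run in triplicate; IC50 obtained by iterative curve fitting and converted to Ki with the Cheng–Prusoff equation.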
# Bos taurus = species: Bos taurus; assay: Displacement of [3H]Ro151788 from GABA(A)/BzR in bovine cerebral cortex membrane at 10 uM; type: cell membranes; summary of the method: as §1
# Rattus norvegicus [2] = assay: Antinociceptive activity in Sprague-Dawley rat mononeuropathy pain model assessed as increase in injured paw pressure at 30 mg/kg, po after 45 mins by paw pressure test relative to non-treated control; type: functional
# Summary of the method: (§2)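 Chronic constriction injury: loose ligatures placed on the common sciatic nerve under chloral hydrate; contralateral sham dissection. Tested 14 days after surgery. Paw pressure applied at 32 g/s; threshold taken as the force causing the first struggle; cut-off 250 g; pretest outliers (<40 g or >75 g) excluded. Oral dosing in 10 ml/kg; read at 15, 30 and 45 min; compared with a CMC-treated group.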
# Rattus norvegicus [3] = assay: Toxicity in Sprague-Dawley rat mononeuropathy pain model assessed as effect on contralateral paw pressure at 30 mg/kg, po after 15 mins by paw pressure test; type: organism-based; design: dose 30 mg/kg, route oral; conditions: in vivo, 0.25 h
# Summary of the method: (§3)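 Same sciatic-ligation rat model, 14 days after surgery. Threshold measured on the non-operated contralateral hind paw by analgesimeter at 32 g/s; first-struggle endpoint; 250 g cut-off; pretest rats outside 40–75 g rejected. Compound given po in 10 ml/kg; readings at 15, 30 and 45 min.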
# Rattus norvegicus [4] = assay: Toxicity in Sprague-Dawley rat mononeuropathy pain model assessed as effect on contralateral paw pressure at 30 mg/kg, po after 45 mins by paw pressure test; type: organism-based; design: dose 30 mg/kg, route oral; conditions: in vivo, 0.75 h; summary of the method: as §3
# Rattus norvegicus [5] = assay: Toxicity in Sprague-Dawley rat mononeuropathy pain model assessed as effect on contralateral paw pressure at 30 mg/kg, po after 30 mins by paw pressure test; type: organism-based; design: dose 30 mg/kg, route oral; conditions: in vivo, 0.5 h; summary of the method: as §3
# Rattus norvegicus [6] = assay: Antinociceptive activity in Sprague-Dawley rat mononeuropathy pain model assessed as increase in injured paw pressure at 30 mg/kg, po after 30 mins by paw pressure test relative to non-treated control; type: functional; summary of the method: as §2
# Rattus norvegicus [7] = assay: Antinociceptive activity in Sprague-Dawley rat mononeuropathy pain model assessed as increase in injured paw pressure at 30 mg/kg, po after 15 mins by paw pressure test relative to non-treated control; type: functional; summary of the method: as §2
Structure (SMILES),Ki [1] [nM],inhibition (Bos taurus) [%],also measured
Cc1cnn2c1nnc1ccc(OCc3ccccc3)cc12,1.6,> 80,
O=C(c1cccs1)c1cnn2c1n[n+]([O-])c1ccc(Oc3ccccc3)cc12,,,Activity (Rattus norvegicus [2]): 43.2 g; Activity (Rattus norvegicus [3]): 60.6 g; Activity (Rattus norvegicus [4]): 61.2 g; Activity (Rattus norvegicus [5]): 57.8 g; Activity (Rattus norvegicus [6]): 38.4 g; Activity (Rattus norvegicus [7]): 37.7 g
Ic1cnn2c1nnc1ccc(NCc3ccccc3)cc12,0.71,> 80,
[O-][n+]1nc2c(I)cnn2c2cc(Cl)ccc21,22.8,,
[O-][n+]1nc2c(I)cnn2c2cc(OCc3ccccc3)ccc21,,,Activity (Rattus norvegicus [2]): 36.4 g; Activity (Rattus norvegicus [3]): 62.7 g; Activity (Rattus norvegicus [4]): 65.1 g; Activity (Rattus norvegicus [5]): 59.2 g; Activity (Rattus norvegicus [6]): 46.5 g; Activity (Rattus norvegicus [7]): 37.1 g

# Further lines, with some results ahead:
Ki [1] [nM],inhibition (Bos taurus) [%],Structure (SMILES),also measured
0.78,> 80,COc1ccccc1CNc1ccc2c(c1)n1ncc(C)c1n[n+]2[O-],
0.138,> 80,COc1ccccc1CNc1ccc2c(c1)n1ncc(I)c1n[n+]2[O-],
361,> 80,Cc1cnn2c1n[n+]([O-])c1ccc(OCC(C)c3ccccc3)cc12 (racemic),
14.7,> 80,[O-][n+]1nc2c(I)cnn2c2cc(NCCc3ccccc3)ccc21,
